According to ChEMBL document CHEMBL5034008, “Diversity-Oriented A3-Macrocyclization for Studying Influences of Ring-Size and Shape of Cyclic Peptides: CD36 Receptor Modulators” (J Med Chem, 2021):
Non-standard residues stand in square brackets, D forms with d. Residues, ends and D or L forms follow the SMILES beside them. ξ: configuration not given here. *: point of attachment. X1 = CCCCCCCCCCCCCCCC(=O)OCC(C*)OC(=O)CCCCCCCCCCCCCCC; ξC = NC(CS)C(=O)O

Columns and labels:
[1] = biological target: Platelet glycoprotein 4 (Mus musculus) (UniProt Q08857); assay: Modulation of CD36 receptor in mouse RAW 264.7 cells assessed as inhibition of R-FSL-1-induced NO production pretreated for 30 mins followed by R-FSL-1 stimulation measured after 1140 min by fluorescence plate reader assay; type: cell-based; conditions: RAW264.7, filed as modulator, time 1170.0 min
Summary of the method: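 RAW 264.7 cells seeded at 1.5 × 10^5 per well in DMEM with pen/strep. After 2 h, medium changed to DMEM with 0.2% BSA containing peptide. Cells stimulated with R-FSL-1 at 300 ng/mL for 19 h. Nitrite in 25 μL supernatant reacted with 0.5 μg 2,3-diaminonaphthalene in 50 mM phosphate pH 7.5, 15 min at room temperature in the dark, stopped with NaOH. Fluorescence read.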

[2] = biological target: Platelet glycoprotein 4 (Mus musculus) (UniProt Q08857); assay: Modulation of CD36 receptor in mouse RAW 264.7 cells assessed as inhibition of R-FSL-1-induced NO production at competitive receptor binding assay IC50 concentration pretreated for 30 mins followed by R-FSL-1 stimulation measured after 19 hrs by fluorescence plate reader assay relative to R-FSL-1; type: cell-based; parameters: scale not given: the % may be the effect or the level left
[3] = biological target: Platelet glycoprotein 4 (Mus musculus) (UniProt Q08857); assay: Modulation of CD36 receptor in mouse RAW 264.7 cells assessed as inhibition of R-FSL-1-induced TNFalpha production pretreated for 30 mins followed by R-FSL-1 stimulation measured after 4 hrs by ELISA; type: cell-based; conditions: RAW264.7, filed as modulator, time 4.5 hrs
Summary of the method: (§1)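 RAW 264.7 cells seeded at 1.5 × 10^5 per well and weaned overnight in DMEM with 1% pen/strep. Medium then changed to DMEM with 0.2% BSA. Cells pretreated 30 min with peptide at 10^-7 M, with linear [azaTyr4]-GHRP-6 as reference. Stimulated with R-FSL-1 at 300 ng/mL for 4 h at 37 °C. TNF-α or CCL-2 in supernatant measured by ELISA. Inhibition % = (FSL-1 − treated)/(FSL-1 − basal) × 100.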

[4] = biological target: Platelet glycoprotein 4 (Mus musculus) (UniProt Q08857); assay: Modulation of CD36 receptor in mouse RAW 264.7 cells assessed as inhibition of R-FSL-1-induced TNFalpha production at competitive receptor binding assay IC50 concentration pretreated for 30 mins followed by R-FSL-1 stimulation measured after 19 hrs by ELISA relative to R-FSL-1; type: cell-based; parameters: scale not given: the % may be the effect or the level left; conditions: RAW264.7, time 19.5 hrs
[5] = biological target: Platelet glycoprotein 4 (Mus musculus) (UniProt Q08857); assay: Modulation of CD36 receptor in mouse RAW 264.7 cells assessed as inhibition of R-FSL-1-induced CCL-2 production pretreated for 30 mins followed by R-FSL-1 stimulation measured after 4 hrs by ELISA; type: cell-based; conditions: RAW264.7, filed as modulator, time 4.5 hrs; summary of the method: as §1
[6] = biological target: Platelet glycoprotein 4 (Mus musculus) (UniProt Q08857); assay: Modulation of CD36 receptor in mouse RAW 264.7 cells assessed as inhibition of R-FSL-1-induced CCl-2 production at competitive receptor binding assay IC50 concentration pretreated for 30 mins followed by R-FSL-1 stimulation measured after 19 hrs by ELISA relative to R-FSL-1; type: cell-based; parameters: scale not given: the % may be the effect or the level left
[7] = biological target: Platelet glycoprotein 4 (Mus musculus) (UniProt Q08857); assay: Modulation of CD36 receptor in mouse BMA3.1A7 cells assessed as inhibition of R-FSL-1-induced IL-1beta production […] measured after 4 hrs by ELISA; type: cell-based; conditions: filed as modulator, time 4.5 hrs
[8] = biological target: Platelet glycoprotein 4 (Mus musculus) (UniProt Q08857); assay: Modulation of CD36 receptor in mouse BMA3.1A7 cells assessed as inhibition of R-FSL-1-induced IL-1beta production at competitive receptor binding assay IC50 concentration pretreated for 30 mins followed by R-FSL-1 stimulation measured after 4 hrs by ELISA relative to R-FSL-1; type: cell-based; parameters: scale not given: the % may be the effect or the level left; conditions: time 4.5 hrs
Platelet glycoprotein 4 = Platelet glycoprotein 4 (Rattus norvegicus, UniProt Q07969); assay: Displacement of [125I]-Tyr-Bpa-Ala-hexarelin from rat CD36 receptor in heart tissue membrane incubated for 60 mins by competitive receptor binding assay; type: cell membranes
Summary of the method: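 Rat heart membranes (50 μg) incubated in the dark with 250,000 cpm [125I]-Tyr-Bpa-Ala-hexarelin in 50 mM Tris-HCl pH 7.4, 2 mM EGTA, 0.05% bacitracin, with competitor at 0.1–10 μM; hexarelin as reference. Nonspecific binding defined with 50 μM peptide. 60 min at 22 °C, then UV photolysis at 365 nm for 15 min at 4 °C. Pellets resolved on 7.5% SDS-PAGE.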

[9] = RAW264.7, filed as modulator, time 19.5 hrs

Chain of Platelet glycoprotein 4 (Q07969 whole entry): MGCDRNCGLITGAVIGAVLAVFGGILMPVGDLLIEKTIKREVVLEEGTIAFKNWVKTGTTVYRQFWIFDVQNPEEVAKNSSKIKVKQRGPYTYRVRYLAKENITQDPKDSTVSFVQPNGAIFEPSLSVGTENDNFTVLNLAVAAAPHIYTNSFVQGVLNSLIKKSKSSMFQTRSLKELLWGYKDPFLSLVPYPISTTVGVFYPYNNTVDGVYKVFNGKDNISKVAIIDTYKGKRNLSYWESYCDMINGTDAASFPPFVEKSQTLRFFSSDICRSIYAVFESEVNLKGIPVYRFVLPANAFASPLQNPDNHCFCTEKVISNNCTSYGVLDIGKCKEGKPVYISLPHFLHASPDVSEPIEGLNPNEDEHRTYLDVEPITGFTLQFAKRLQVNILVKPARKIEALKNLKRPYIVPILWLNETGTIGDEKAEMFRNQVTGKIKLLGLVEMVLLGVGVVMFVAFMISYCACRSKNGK
Chain of Platelet glycoprotein 4 (Mus musculus) (Q08857 whole entry): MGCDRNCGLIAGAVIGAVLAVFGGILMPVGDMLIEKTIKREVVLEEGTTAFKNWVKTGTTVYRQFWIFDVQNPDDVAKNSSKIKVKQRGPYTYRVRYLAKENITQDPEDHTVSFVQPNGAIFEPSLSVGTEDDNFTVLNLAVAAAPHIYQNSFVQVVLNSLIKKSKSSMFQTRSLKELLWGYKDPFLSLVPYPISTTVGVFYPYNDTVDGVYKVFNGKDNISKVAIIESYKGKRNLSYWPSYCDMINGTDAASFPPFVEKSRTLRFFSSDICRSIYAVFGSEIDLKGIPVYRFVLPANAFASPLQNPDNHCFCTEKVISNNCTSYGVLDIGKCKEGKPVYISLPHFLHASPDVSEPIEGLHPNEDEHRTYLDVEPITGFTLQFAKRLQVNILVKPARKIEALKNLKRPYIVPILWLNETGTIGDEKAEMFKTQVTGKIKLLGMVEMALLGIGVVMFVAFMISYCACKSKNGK

| Structure (SMILES) | Activity [1] [µM] | Activity ([2]; RAW264.7, time 1170.0 min) [%] | Activity [3] [pmol] | Activity [4] [%] | Activity [5] [pmol] | Activity ([6]; RAW264.7, time 19.5 hrs) [%] | Activity [7] [pmol] | Activity [8] [%] | Activity ([8]; filed as modulator) [%] | IC50 (Platelet glycoprotein 4) [µM] | Activity [6, 9] [%] | Activity ([2]; RAW264.7, filed as modulator, time 1170.0 min) [%] |
| --- | --- | --- | --- | --- | --- | --- | --- | --- | --- | --- | --- | --- |
| C=CCN1CC#CCN(NC(C)=O)C(=O)N[C@H](Cc2c[nH]c3ccccc23)C(=O)N[C@@H](C)C(=O)N[C@@H](Cc2c[nH]c3ccccc23)C(=O)N[C@H](Cc2ccccc2)C(=O)N[C@H](C(N)=O)CCCC1 | 2.45 | 18 | 4560 | 10 | 785 | 36 | 351 | 18 |  |  |  |  |
| C=CCN1CC#CCN(NC(=O)[C@H](C)N)C(=O)N[C@H](Cc2c[nH]c3ccccc23)C(=O)N[C@@H](C)C(=O)N[C@@H](Cc2c[nH]c3ccccc23)C(=O)N[C@H](Cc2ccccc2)C(=O)N[C@H](C(N)=O)CC1 | 2.26 | 27 | 4180 | 19 | 857 | 28 | 271 |  | 41 | 4.75 |  |  |
| C[C@H](N)C(=O)NN1C/C=C\CN(CC2CC2)CCCC[C@@H](C(N)=O)NC(=O)[C@@H](Cc2ccccc2)NC(=O)[C@H](Cc2c[nH]c3ccccc23)NC(=O)[C@H](C)NC(=O)[C@@H](Cc2c[nH]c3ccccc23)NC1=O | 2.57 | 12 | 4820 | 3 | 903 | 23 | 312 | 9 |  | 9.05 |  |  |
| C=CCN1CC#CCN(NC(=O)[C@H](C)NC(C)=O)C(=O)N[C@H](Cc2c[nH]c3ccccc23)C(=O)N[C@@H](C)C(=O)N[C@@H](Cc2c[nH]c3ccccc23)C(=O)N[C@H](Cc2ccccc2)C(=O)N[C@H](C(N)=O)CCCC1 | 2.35 | 23 | 4040 | 22 | 707 |  | 304 | 32 |  |  | 45 |  |
| C=CCN1CC#CCN(NC(=O)[C@H](C)N)C(=O)N[C@H](Cc2c[nH]c3ccccc23)C(=O)N[C@@H](C)C(=O)N[C@@H](Cc2c[nH]c3ccccc23)C(=O)N[C@H](Cc2ccccc2)C(=O)N[C@H](C(N)=O)CCCC1 | 2.11 | 35 | 3940 | 25 | 672 |  | 253 |  | 46 | 0.1 | 50 |  |
| CCCN1CC#CCN(NC(=O)[C@H](C)N)C(=O)N[C@H](Cc2c[nH]c3ccccc23)C(=O)N[C@@H](C)C(=O)N[C@@H](Cc2c[nH]c3ccccc23)C(=O)N[C@H](Cc2ccccc2)C(=O)N[C@H](C(N)=O)CCCC1 | 2.75 | 4 | 4460 | 12 | 918 | 13 | 313 | 29 |  | 1.86 |  |  |
| CCCCCCCCCCCCCCCC(=O)OCC(CSCC(N)C(=O)NCC(=O)N[C@@H](CC(=O)O)C(=O)N1CCC[C@H]1C(=O)N[C@@H](CCCCN)C(=O)N[C@@H](Cc1cnc[nH]1)C(=O)N1CCC[C@H]1C(=O)N[C@@H](CCCCN)C(=O)N[C@@H](CO)C(=O)N[C@@H](Cc1ccccc1)C(=O)O)OC(=O)CCCCCCCCCCCCCCC (some centres undefined) (H-[ξC](X1)GDPKHPKSF-OH) | 2.82 |  | 4970 |  | 1100 |  | 410 |  |  |  |  |  |
| C=CCN1CC#CCN(NC(=O)[C@H](C)N)S(=O)(=O)N[C@H](Cc2c[nH]c3ccccc23)C(=O)N[C@@H](C)C(=O)N[C@@H](Cc2c[nH]c3ccccc23)C(=O)N[C@H](Cc2ccccc2)C(=O)N[C@H](C(N)=O)CCCC1 | 2.74 | 4 | 5120 | -4 | 969 | 15 | 378 | 6 |  | 10.2 |  |  |
| C=CCN1CC#CCN(N)C(=O)N[C@H](Cc2c[nH]c3ccccc23)C(=O)N[C@@H](C)C(=O)N[C@@H](Cc2c[nH]c3ccccc23)C(=O)N[C@H](Cc2ccccc2)C(=O)N[C@H](C(N)=O)CCCC1 | 2.72 | 5 | 4900 | 2 | 1040 | 6 | 388 | 7 |  | > 50 |  |  |
| C=CCN1CC#CCN(NC(=O)[C@H](C)N)C(=O)N[C@@H](C)C(=O)N[C@@H](Cc2c[nH]c3ccccc23)C(=O)N[C@H](Cc2ccccc2)C(=O)N[C@H](C(N)=O)CC1 | 2.51 | 15 | 4850 | 3 | 954 | 17 | 389 | 6 |  | 10.2 |  |  |
| CCCN1CCCC[C@@H](C(N)=O)NC(=O)[C@@H](Cc2ccccc2)NC(=O)[C@H](Cc2c[nH]c3ccccc23)NC(=O)[C@H](C)NC(=O)[C@@H](Cc2c[nH]c3ccccc23)NC(=O)N(NC(=O)[C@H](C)N)CCCC1 | 2.08 | 36 | 4110 | 21 | 802 | 34 | 312 | 29 |  | 2.26 |  |  |
| C[C@H](N)C(=O)NN1CC#CCN(CC2CC2)CCCC[C@@H](C(N)=O)NC(=O)[C@@H](Cc2ccccc2)NC(=O)[C@H](Cc2c[nH]c3ccccc23)NC(=O)[C@H](C)NC(=O)[C@@H](Cc2c[nH]c3ccccc23)NC1=O | 2.53 | 14 | 4620 | 8 | 984 | 21 | 366 | 13 |  | 3.06 |  |  |
| C=CCN1CC#CCN(NC(=O)[C@H](C)N)C(=O)N[C@@H](C)C(=O)N[C@@H](Cc2c[nH]c3ccccc23)C(=O)N[C@H](Cc2ccccc2)C(=O)N[C@H](C(N)=O)CCCC1 | 2.3 |  | 3840 | 27 | 758 | 39 | 291 | 35 |  |  |  | 25 |
